Assay outcomes as filed in PubChem BioAssay.
LMPTP inh – blocks human LMPTP phosphatase; AID 651560; P24666; inhibition, % at 20 µM; recombinant LMPTP-A, OMFP fluorogenic substrate, fluorescence intensity; 360,000 tested, 0.22% active;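 active = compounds that cut the enzyme signal by at least half of the control window in the single-dose screen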;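 also: plate controls were DMSO wells with enzyme plus substrate for no effect and substrate without enzyme for full effect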
Target sequence (P24666 whole entry, looked up): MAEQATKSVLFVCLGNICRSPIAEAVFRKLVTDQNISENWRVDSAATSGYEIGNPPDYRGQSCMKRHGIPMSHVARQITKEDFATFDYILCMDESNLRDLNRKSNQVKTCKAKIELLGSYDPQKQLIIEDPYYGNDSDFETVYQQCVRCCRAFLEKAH
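Assay system: LMPTP-A phosphatase enzyme | Input: 0.625 nM enzyme | Also added: Fluorogenic phosphatase substrate OMFP at 400 µM final | Compound dosing: One test concentration per compound, 20 µM, with 3% DMSO overall | Schedule: 50 min enzyme reaction at room temperature, protected from light | Signal: Fluorescence intensity | Benchmarks: no-enzyme and uninhibited controls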
GRK2 aptamer HTS – inhibitors of human GRK2 displacing RNA aptamer; P25098; 330,000 tested, 0.59% active; inhibition of aptamer binding, % at 10 µM; bead flow cytometry, FAM-aptamer displacement from GRK2; AID 488847;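 active = inhibition of aptamer binding above 40%, roughly 3 SD of noise, on plates passing a quality check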;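 also: median bead fluorescence of bound FAM aptamer so fluorescent compounds give negative values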
STEP block – inhibitors of human striatal-enriched phosphatase STEP; AID 588621; recombinant STEP, OMFP fluorogenic substrate, fluorescence; inhibition, % at 20 µM; 360,000 tested, 0.25% active;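 active = inhibition at 20 µM, scaled per plate between control wells, above about 37%, limit read from the data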;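 also: 0% = DMSO with enzyme and substrate and 100% = substrate only without enzyme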
Target sequence (P54829 whole entry, looked up): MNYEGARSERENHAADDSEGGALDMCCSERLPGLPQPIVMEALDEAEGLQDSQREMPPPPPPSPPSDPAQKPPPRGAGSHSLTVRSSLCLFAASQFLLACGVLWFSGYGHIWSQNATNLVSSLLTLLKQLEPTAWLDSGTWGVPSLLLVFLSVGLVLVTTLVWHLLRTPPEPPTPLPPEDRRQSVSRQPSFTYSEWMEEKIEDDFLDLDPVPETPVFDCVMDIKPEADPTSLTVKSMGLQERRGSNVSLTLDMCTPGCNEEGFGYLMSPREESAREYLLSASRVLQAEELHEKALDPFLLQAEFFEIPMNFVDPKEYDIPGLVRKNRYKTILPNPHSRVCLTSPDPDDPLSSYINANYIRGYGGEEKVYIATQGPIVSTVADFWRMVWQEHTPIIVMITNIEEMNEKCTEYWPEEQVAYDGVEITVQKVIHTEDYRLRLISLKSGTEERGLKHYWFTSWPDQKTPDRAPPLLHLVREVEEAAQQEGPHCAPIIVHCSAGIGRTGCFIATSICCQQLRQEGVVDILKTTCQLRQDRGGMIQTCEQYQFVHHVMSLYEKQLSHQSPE
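medium = Bis-Tris buffer pH 6.0, 2.5 mM DTT, 0.005% Tween 20 | test system = STEP (striatal-enriched tyrosine phosphatase) enzyme, cell-free | measure = normalized % inhibition | compound dosing = 20 µM, 1% DMSO | also added = 25 µM OMFP | schedule = reaction 20 min, ambient temperature | measured by = fluorescence read at 480 nm ex / 540 nm em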
DNMT1 inh – blocks human DNA methyltransferase DNMT1 | P26358 | DNMT1 molecular beacon, Hinp1I cleavage, fluorescence | inhibition (reported as % activation of signal), % at 10 µM | 360,000 tested, 0.83% active | AID 588458; in the data active = inhibition above about 50%
SUMO1-SIM PPI – alters human SUMO1 binding to SIM partners; SUMO1 binding to a labelled peptide, TR-FRET, 1 h; inhibition, % at 20 µM; 360,000 tested, 0.33% active; AID 602429; in the data active = inhibition above about 37%
Scp-1 inhibitor – inhibitors of human Scp-1 phosphatase; Q9GZU7; Recombinant Scp1, phosphopeptide, malachite green phosphate absorbance; inhibition, % at 20 µM; 340,000 tested, 0.88% active; AID 493091;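 active = inhibition above about 50% at 20 µM, limit read from the data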;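 also: plate controls were DMSO wells with enzyme for no effect and wells lacking enzyme for full effect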
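Assay system: SCP-1 catalytic fragment, aa 76-261 | Buffer or medium: Tris acetate buffer pH 5.5 with MgCl2 and Tween-20 | Compound: One concentration, 20 µM, with 1.0% DMSO | Also added: Phospho 17-mer peptide substrate | Signal: Absorbance at 630 nm | Incubation: 45 min enzyme reaction at room temperature | Measure: % inhibition of SCP-1 phosphate liberation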
Scp-1 conf – Scp-1 (human) inhibition, single-dose confirmed | shares compounds with Scp-1 inhibitor | inhibition, % at 20 µM | 2,500 tested, 61% active | recombinant SCP-1 catalytic domain, phosphate release, malachite green absorbance;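 also: plate controls were DMSO with enzyme for no effect and buffer wells lacking enzyme for full effect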
MG interference – counter-screen for Scp-1 inhibitors: colorimetric interference; shares compounds with Scp-1 inhibitor; Colorimetric interference counterscreen, malachite green absorbance 630 nm; apparent inhibition (interference), % at 20 µM; 2,500 tested, under 10 active; AID 540313;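 also: compounds added after enzyme reaction finished so only phosphate colour detection is probed; plate controls were DMSO wells with completed Scp-1 reaction for no effect and substrate wells lacking enzyme for full effect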
Scp-1 Tm shift – binds human Scp-1, shifting its melting temperature. AID 540329. thermal shift relative to vanadate control, % at 40 µM. Recombinant SCP1, Sypro Orange thermal shift Tm. shares compounds with Scp-1 inhibitor. 1,500 tested, 25% active;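 active = substances whose mean melting-temperature shift, as a percentage of the reference inhibitor's shift, reaches about 5.3%, limit read from the data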;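 also: 0% = Tm of DMSO wells and 100% = Tm with sodium orthovanadate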
Beacon interf DR – counter-screen for DNMT1 inhibitors: spectral interference, dose response | shares compounds with DNMT1 inh | molecular beacon fluorescence | IC50, µM | 200 tested, under 10 active | AID 602382; call rule not given here
DNMT1 inh conf – confirmation of human DNMT1 inhibitors | shares compounds with DNMT1 inh | DNMT1 molecular beacon HinP1I cleavage, fluorescence | inhibition, % at 10 µM | 2,300 tested, 8% active | AID 602385;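 active = average inhibition of at least 30% in the single-concentration confirmation test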
Beacon interf – counter-screen for DNMT1 inhibitors: spectral interference | AID 602387 | DNMT1 molecular beacon spectral interference counterscreen, fluorescence 485/520 | shares compounds with DNMT1 inh | activation (fluorescence interference), % at 10 µM | 2,300 tested, 1% active;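 active = activation of at least 30% at 10 µM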;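 also: DNMT1 catalytic domain with a HinP1I cleavage step and a FAM/dabcyl DNA beacon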
Starred values were filed as active, the others as inactive; . = not tested or not shown. A selection: hits, their analogues and other compounds. The true share with any hit is near 2.2%.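 The calls were made as follows, unless noted: active = inhibition of at least 30% at 20 µM; inactive = the rest.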

SMILES	LMPTP inh	GRK2 aptamer HTS	STEP block	DNMT1 inh	SUMO1-SIM PPI	Scp-1 inhibitor	Scp-1 conf	MG interference	Scp-1 Tm shift	DNMT1 inh conf	Beacon interf	others
O=C(Nc1ccc(S(=O)(=O)Nc2nccs2)cc1)c1nn(-c2ccc(F)cc2)ccc1=O	56*	0	7	59*	5	93*	59*	-22	4	10	-4
COC(=O)c1ccccc1NC(=O)c1noc2c1CCC2	8	19	13	99*	2	70*	65*	-15	4	3	4
CCc1nc2ccc(C(=O)NCCCN3CCCC3=O)cn2c1N(C)C(=O)C1CCCCC1	-1	.	-4	4	0	.	.	.	.	.	.
COc1ccc(S(=O)(=O)Nc2cc(S(=O)(=O)N3CCOCC3)ccc2OC)cc1	-1	0	2	1	4	-8	.	.	.	.	.
COc1ccc(CCC(=O)N2CCN(S(=O)(=O)c3ccc(C)cc3)CC2)cc1	0	4	-4	1	3	4	.	.	.	.	.
O=C1NN(c2ccccc2)C(=O)/C1=C/c1ccc(-c2ccc(Cl)c(C(=O)O)c2)o1	9	.	18	85*	20	70*	62*	-8	14*	12	0
Cc1ccccc1NC(=O)CSc1ccsc1[N+](=O)[O-]	50	16	18	104*	6	72*	62*	-15	14*	49*	-2	Beacon interf DR=>99
Cc1ccc(/C=c2\sc3nc(-c4ccccc4Br)nn3c2=O)o1	35	13	11	104*	24	92*	61*	-21	9.2*	4	2
COc1ccc(N=C2NC(=O)/C(=C\c3ccco3)S2)cc1	40	3	6	70*	-10	89*	52*	-12	2	8	30
COc1cccc(NC(=O)COC(=O)C2CCCCC2)c1	0	1	0	-4	3	-6	.	.	.	.	.
COc1ccc(CNC(=S)Nc2ccccc2)cc1	-1	3	3	-3	9	-4	.	.	.	.	.
COc1ccc(C2CCCN2CC(O)COc2ccccc2C(C)C)cc1 (stereo not drawn)	1	0	0	0	-3	61*	-22	-18	.	.	.
Nc1ccccc1CCc1ccccc1N	-2	.	-3	4	-2	.	.	.	.	.	.
COc1ccc(CCN2CC(C(=O)N(C)Cc3ccccc3OC)CCC2=O)cc1 (stereo not drawn)	0	2	0	0	3	3	.	.	.	.	.
Cc1c(NC(=O)CSc2nnc(C(C)N(C)C)n2-c2ccccc2)c(=O)n(-c2ccccc2)n1C (stereo not drawn)	-2	.	-3	4	-1	-4	.	.	.	.	.
CCOC(=O)C1=C(O)/C(=C/c2ccc(CNC(=O)C(=O)Nc3ccc(C)cc3)o2)N=C1C	28	0	3	90*	20	69*	2	-17	.	23	-2
Cc1cc(C)cc(OC(=O)CCN2C(=O)c3ccccc3C2=O)c1	0	3	4	-1	-10	6	.	.	.	.	.
CC(C)(C)S(=O)N1Cc2cc(C(=O)N3CCc4ccccc4C3)nc(-c3cccc(-c4ccncc4)c3)c2[C@H]1CCO (stereo partly drawn)	12	.	0	-20	22	.	.	.	.	.	.
COC(=O)[C@]12CCCCC=C1N(CCc1ccc(OC)c(OC)c1)C(=O)[C@H](CC(=O)N1CCC(c3ccccc3)CC1)C2	2	.	.	.	4	.	.	.	.	.	.
O=C(NC(=S)Nc1cc(Cl)ccc1Cl)c1ccco1	0	.	1	11	4	.	.	.	.	.	.
O=C(Cc1coc2cc3c(cc12)CCC3)OCc1cc(=O)n2c(n1)sc1ccccc12	9	5	2	85*	6	63*	51*	-30	6.3*	1	2
CC1=CCC(C(=O)O)C(C(=O)NC2CCCCC2)C1 (stereo not drawn)	1	89*	22	79*	51*	100*	75*	-7	-23	0	2
Cc1ccc(S(=O)(=O)Nc2ccc3c(c2)CC(=O)N([C@H](C)CO)C[C@@H](C)[C@H](CN(C)S(=O)(=O)c2ccccc2)O3)cc1	0	0	1	3	2	-6	.	.	.	.	.
Cc1ccc[n+](CC(=O)Nc2ccc(Cl)c([N+](=O)[O-])c2)c1	-1	3	-1	3	-17	84*	-1	-5	.	.	.
CCCCCOC(=O)c1c(N)n(CCOC)c2nc3ccccc3nc12	1	0	2	-15	5	0	.	.	.	.	.
SMILES	LMPTP inh	GRK2 aptamer HTS	STEP block	DNMT1 inh	SUMO1-SIM PPI	Scp-1 inhibitor	Scp-1 conf	MG interference	Scp-1 Tm shift	DNMT1 inh conf	Beacon interf	others
COc1cc2sc(C)nc2c2ccccc12	0	0	1	-6	1	6	.	.	.	.	.
CCCc1nc2sc3ccccc3c(=O)c2c(=O)n1Cc1ccco1	22	.	11	76*	9	68*	54*	-4	-10	1	-1
CSc1ccccc1NC(=O)c1noc2c1CCC2	9	10	5	81*	6	63*	67*	-13	3	6	1
C=C(C)C(=O)Nc1cccc(C2=NOC3(C2)C[C@@H](C(N)=O)N(C(=O)/C(C)=C/C)C3)c1 (stereo partly drawn)	-2	94*	8	110*	98*	99*	68*	-8	-7	101*	-2	Beacon interf DR=>99
O=C(OCc1cc(=O)n2c(n1)sc1ccccc12)c1cccc(O)c1	8	3	0	98*	12	79*	58*	-19	5	23	5
O=C(Nc1ccc2c(c1)OCO2)c1cc2ncc(Br)cn2n1	36	.	12	59*	9	57*	66*	-5	1	0	-2
O=C(CC1OC(=O)c2ccccc21)NNC(=O)c1ccc(F)cc1 (stereo not drawn)	-1	5	-1	-2	1	-9	-12	-15	.	.	.
COc1ccc(N(C(=O)CNC(=O)c2ccco2)C(C(=O)NC2CCCC2)c2ccncc2)cc1 (stereo not drawn)	-1	0	2	-4	1	-7	.	.	.	.	.
Cc1cc(/C=C(/C#N)c2nc3ccccc3[nH]2)c(C)n1-c1cc(C(=O)O)cc(C(=O)O)c1	3	.	24	77*	28	59*	53*	-8	4	8	-2
